A word on the IC50: it is the concentration that inhibits the measured activity by half.

The test system of this assay is RAW264.7. The assay is described as follows: Antiinflammatory activity in mouse RAW264.7 cells assessed as inhibition of LPS-stimulated nitric oxide production pretreated for 2 hrs before LPS challenge measured after 18 hrs by Griess method. In kind it is functional, cell-based. The method, boiled down: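 Murine RAW264.7 macrophages are stimulated with LPS, and NO released into the medium is measured. The read-out is an IC50.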
For the compound `CCO[C@]12OC(=O)C(C)=C1C1=C3[C@@](C)(C2=O)[C@@H]2C[C@@H]2[C@@]3(O)C[C@@H]2[C@]13OC(=O)C1=C3C[C@H]3[C@](O)(COC(=O)/C(C)=C/COC(=O)CCC(=O)OC1)[C@H]1C[C@H]1[C@]23C`, the IC50 is > 10 µM. With `CC1=C2C3=C4C(=C[C@@H]5[C@]36OC(=O)C3=C6C[C@H]6[C@](O)(COC(=O)/C(C)=C/COC(=O)CCC(=O)OC3)[C@H]3C[C@H]3[C@]56C)[C@H]3C[C@H]3[C@]4(C)[C@@H](O)[C@@]2(O)OC1=O`, the IC50 turned out to be 0.22 µM. In the case of `C=C1CC[C@H]2C(C)(C)[C@@H](O)CC[C@]2(C)[C@H]1C/C=C(\C)C=O`, the IC50 was > 10 µM.

In the case of `C=C1C[C@@H](O)[C@H]2C(C)(C)[C@@H](O)CC[C@]2(C)[C@H]1C/C=C(\C)C=O`, the IC50 is > 10 µM.

In the case of `CC1=C2C[C@@H]3[C@](C)(CCC[C@]3(C)O)C[C@@H]2OC1=O`, the IC50 was > 10 µM. Turning to `CC1=C2C[C@@H]3[C@](C)(CCC[C@]3(C)O)C[C@]2(O)OC1=O`, the IC50 is > 10 µM. On to `C=C1CC[C@@H]2[C@](C)(O)C[C@@]3(O)OC(=O)C(C)=C3[C@@]2(O)C1`, for which the IC50 was > 10 µM.

As to `C[C@@H]1C[C@H]2[C@@H]3CCC4=CC(=O)C=C[C@]4(C)[C@@]3(F)[C@@H](O)C[C@]2(C)[C@@]1(O)C(=O)CO` [DEXAMETHASONE], the IC50 was 0.47 µM.

For `COC(=O)/C(C)=C1\C(=O)[C@H](O)[C@]2(C)C3=C(C[C@@H]4[C@]5(OC(=O)C6=C5C[C@H]5[C@](O)(COC(=O)/C(C)=C/COC(=O)CCC(=O)OC6)[C@H]6C[C@H]6[C@]45C)[C@H]31)[C@H]1C[C@H]12` [SHIZUKAOL B], the IC50 is 0.15 µM. As for `COC(=O)/C(C)=C1/C(=O)[C@H](O)[C@]2(C)C3=C1[C@]14OC(=O)C(COC(C)=O)=C1C[C@H]1C[C@H]5C[C@H]5[C@]1(C)[C@@H]4C[C@]3(O)[C@H]1C[C@H]12` [SHIZUKAOL D], the IC50 was determined as 7.22 µM.

These data come from ChEMBL document CHEMBL2034896, “Terpenoids from Chloranthus serratus and their anti-inflammatory activities” (J Nat Prod, 2012).
